# MsrA act: activators of bovine methionine sulfoxide reductase A; activation, % at 10.6 µM; hit rate 0.3% among 360,000; AID 602163; purified bovine MsrA, absorbance read-out; in the data active = activation above about 7.5%;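 note: 0% = vehicle and 100% = reference activator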
# proCasp7 act: activates human procaspase-7, counter-screen for procaspase-3 activators | P55210 | recombinant procaspase-7, Ac-DEVD-pNA absorbance 405 nm; D23A/D198A/D206A triple mutant, cannot self-cleave; scale: DMSO 0, 5 µM enzyme 100 | activation, % at 8.5 µM | hit rate 0.093% among 330,000;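 active = percent activation above the screen-wide mean plus 3 SD, cut at about 25% in these data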
# Target sequence (P55210 whole entry D23A/D198A/D206A): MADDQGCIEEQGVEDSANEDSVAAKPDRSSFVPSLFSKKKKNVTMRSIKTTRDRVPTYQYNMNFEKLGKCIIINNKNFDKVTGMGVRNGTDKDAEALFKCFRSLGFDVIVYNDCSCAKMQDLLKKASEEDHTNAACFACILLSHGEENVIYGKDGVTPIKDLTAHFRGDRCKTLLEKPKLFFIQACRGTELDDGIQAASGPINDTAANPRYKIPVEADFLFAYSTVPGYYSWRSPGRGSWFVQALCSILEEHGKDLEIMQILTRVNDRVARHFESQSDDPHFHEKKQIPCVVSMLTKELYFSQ
#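 Detection: p-Nitroaniline absorbance at 405 nm, read at 0 and 120 min; system: Uncleavable procaspase-7 mutant enzyme; evaluation: % activation from two-timepoint absorbance difference, scaled to controls; times: 1 h enzyme–compound preincubation and 2 h substrate reaction, both 25 °C; buffer or medium: Zinc-free HEPES pH 7.4 with 300 mM NaCl, 0.01% Triton X-100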
# procasp3 activ: activators of human procaspase-3 | recombinant procaspase-3 D3A, Ac-DEVD-pNA absorbance 405 nm | activation, % at 8.5 µM | hit rate 0.11% among 330,000;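 active = activation above the mean of all tested compounds plus 3 SD, cut at about 21% in these data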;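 note: 0% = DMSO alone and 100% = DMSO wells spiked with extra 5 µM PC-3 D3A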
# Target sequence (P42574 whole entry D9A/D28A/D175A): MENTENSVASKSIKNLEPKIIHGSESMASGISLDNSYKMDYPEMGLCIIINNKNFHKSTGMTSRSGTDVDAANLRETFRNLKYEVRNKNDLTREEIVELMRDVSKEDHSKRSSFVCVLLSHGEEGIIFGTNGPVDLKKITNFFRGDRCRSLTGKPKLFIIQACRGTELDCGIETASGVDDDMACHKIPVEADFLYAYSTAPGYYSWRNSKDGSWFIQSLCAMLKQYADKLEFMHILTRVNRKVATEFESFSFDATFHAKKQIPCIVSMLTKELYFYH
#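 Technique: 405 nm absorbance of p-nitroaniline, reads at 0 and 120 min; Test system: Procaspase-3 D3A mutant; Incubation: 1 h enzyme-compound preincubation, then 2 h substrate reaction, 25 °C; Repeats: singlicate, each compound tested once; Benchmarks: low control DMSO wells, high control DMSO plus 5 µM PC-3 D3A.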
# MsrA inhibitor: inhibitors of bovine MsrA. purified bovine MsrA, absorbance read-out. inhibition, % at 15.5 µM. hit rate 0.75% among 360,000; in the data active = inhibition above about 4.5%;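 note: 0% = vehicle wells with enzyme and 100% = reference inhibitor wells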
# TbMetRS inhib: blocks T. brucei methionyl-tRNA synthetase activity. purified T. brucei MetRS, ATP depletion, Kinase-Glo luminescence. inhibition, % at 11.9 µM. AID 624268. hit rate 0.4% among 360,000;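 active = inhibition above a per-plate cutoff of the control wells' mean inhibition plus 3 SD, cut at about 5.5% in these data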;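 note: 0% = DMSO wells median and 100% = median of wells with control inhibitor compound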
#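 Material: T. brucei methionyl-tRNA synthetase, purified; reagent: substrates ATP, L-methionine and bulk Escherichia coli tRNA; dosing: 11.9 µM single point; timing: 15 min plus 2 h at 25 °C; detection: luminescence of leftover ATP; evaluation: % inhibition; control set: DMSO-only wells as low control; replicates: singlicate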
# MsrA activ conf: confirmation of bovine methionine sulfoxide reductase A activators. shares compounds with MsrA act. purified bovine MsrA, absorbance read-out. hit rate 12% among 1,000. activation, % at 10.6 µM; in the data active = activation above about 4%;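 note: enzyme coupled to thioredoxin and thioredoxin reductase with NADPH; 0% = vehicle wells and 100% = reference activator wells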
# Starred values were filed as active, the others as inactive; . = not tested or not shown. Compounds with a hit are over-represented: about 1.5% of the library has one in this group of screens.
SMILES,MsrA act,proCasp7 act,procasp3 activ,MsrA inhibitor,TbMetRS inhib,MsrA activ conf
CCOC1=C2CN(S(=O)(=O)c3ccc(C)cc3)C(c3ccc(C)cc3)CC2N(S(=O)(=O)c2ccc(C)cc2)C(c2ccccc2)C1 (centres undefined),.,.,.,0,-1,.
COc1ccc(NS(=O)(=O)c2cc(NC(=O)c3ccc(F)cc3)ccc2OC)cc1,9.7*,16,-1,-1,0,0
CC1=C(C(=O)OC(C)C)C(c2cccc(F)c2)N2C(=O)C(C)SC2=N1 (centres undefined),9.8*,-2,-12,1,0,0
Nc1ccn(C2C=CC(CO)O2)c(=O)n1 (centres undefined),-2,.,.,1,-1,.
C=CCN1C(=O)c2n[nH]c(COC)c2C1c1ccc(C)cc1 (centres undefined),.,.,.,1,.,.
CNc1ncn(-c2c(C)cccc2C)c(=O)n1,.,.,.,0,.,.
Cc1cc(=S)[nH]c(=S)[nH]1,10*,-11,3,1,0,8.2*
Cc1ccc(C)c(N2CCN(S(=O)(=O)c3c(C(=O)N4CCCCC4)c(C)n(C)c3C)CC2)c1,8.2*,3,1,1,1,-2
CCCCCn1cnc2sc(CC)cc2c1=O,14*,0,0,-1,0,3
Cc1cc(=O)oc2cc(OCc3c(F)cccc3Cl)ccc12,.,.,.,1,.,.
O=c1sc(N2CCN(c3ccc(F)cc3)CC2)nc2ccsc12,7.8*,-4,-4,1,0,-2
COCCCNC(=S)N(CCCO)Cc1cc2cc3c(cc2[nH]c1=O)OCO3,-2,-6,-4,2,1,.
Cc1cccc(C)c1-n1nnnc1-c1nc2cc(Br)ccc2[nH]c1=O,8.0*,.,.,-1,4,2
CC1=C(C)CS(=O)N(c2ccc(S(N)(=O)=O)cc2)C1 (centres undefined),7.8*,-23,-23,-1,-1,-3
O=C(CC1CCCCC1)Nc1ccc(-c2ccc3nncn3n2)cc1,7.7*,-2,-1,0,1,-1
CCOC(=O)/C(C#N)=C1/SC(CC)C(=O)N1c1ccc(C)cc1 (centres undefined),-3,3,0,1,-1,.
CN(C)c1nc(OCCNC(=O)Nc2ccccc2)nc(N2CCOCC2)n1,16*,.,.,0,2,-1
CC(C)CCN(C)[C@H]1C[C@H]2c3[nH]c4ccccc4c3CCN2C[C@H]1[C@H](C)O,.,.,.,1,.,.
COc1cc(OC)c(C(=O)NC23CC4CC(CC(C4)C2)C3)cc1OC,9.2*,9,0,0,0,-4
COc1ccc(NC(=O)NC(C)c2ccccc2)cc1 (centres undefined),17*,.,.,-1,0,-1
NC(=S)NN=C1CSSC1,15*,.,.,.,0,23*
O=C(NC1(C(F)(F)F)N=C2SCCN2C1=O)C1CCCCC1 (centres undefined),7.8*,-9,-1,-2,-1,-1
O=c1[nH]c(=S)[nH]cc1Oc1ccc(Cl)cc1,9.0*,.,.,0,0,4.2*
CCN(CC)S(=O)(=O)c1ccc(OCC(=O)NC2CCS(=O)(=O)C2)c([N+](=O)[O-])c1 (centres undefined),0,-3,0,1,0,.
O=C(NCc1cccnc1)c1ccc2sc([C@@H]3O[C@H](CO)[C@H](O)[C@H](O)[C@H]3O)nc2c1,-5,.,.,-1,0,.
SMILES,MsrA act,proCasp7 act,procasp3 activ,MsrA inhibitor,TbMetRS inhib,MsrA activ conf
COC(=O)/C=C1\S/C(=N/N=C/c2ccc(Cl)cc2)NC1=O,-4,-1,-14,0,0,.
CNC(=S)Nc1sc2c(c1C(=O)OC)CCC2,8.4*,-10,-5,2,0,2
COc1cc2c(cc1OC)-c1cc(Nc3ccc(C)cc3)nc(=O)n1CC2,-1,4,-3,4,-1,.
COC(=O)C1=C(C)N(Cc2ccccc2C(F)(F)F)C(=NCc2ccccc2)NC1CCc1ccccc1 (centres undefined),.,.,.,-2,.,.
CCCCNC(=S)N(CCN(CC)CC)Cc1cc2cc3c(cc2[nH]c1=O)OCCO3,-3,-35,-25,1,2,.
CCOc1ccc(-n2ccnc2)nn1,8.1*,7,7,0,-1,-3
COC(=O)C1=C(C)N(C)C(=NCc2ccccc2C(F)(F)F)NC1CCc1ccccc1 (centres undefined),.,.,.,-1,.,.
COC(=O)C1=C(C)N(Cc2ccc(C(F)(F)F)cc2)C(=NCc2ccc3c(c2)OCO3)NC1c1cccc(Cl)c1 (centres undefined),.,.,.,-2,.,.
C=CCN=C1NC(CCc2ccccc2)C(C(=O)OC)=C(C)N1Cc1ccccc1C(F)(F)F (centres undefined),.,.,.,-2,.,.
Cn1c(=NC(=O)CS(=O)(=O)c2ccccc2)sc2ccccc21,-2,2,4,-1,0,.
Cn1cnc([N+](=O)[O-])c1Sc1nc(N)nc2c1ncn2Cc1ccccc1,-4,.,.,4,0,.
CC1CC(C(F)(F)F)n2ncnc2N1 (centres undefined),9.2*,6,10,0,0,1
c1ccc(-c2nc3ccccc3nc2-c2ccc(CN3CCC4(CC3)CNc3ccccc34)cc2)cc1,.,.,.,0,.,.
Cc1noc(C)c1S(=O)(=O)N(C)C[C@H]1Oc2c(NC(=O)Nc3ccc(C(F)(F)F)cc3)cccc2C(=O)N([C@H](C)CO)C[C@@H]1C,-3,-2,13,0,1,.
COC(=O)c1ccccc1S(=O)(=O)N1CCC(C(=O)NC2CCCCC2)CC1,11*,4,4,0,0,-2
COc1ccccc1C(=O)NCCC(=O)NCCCSc1ccccc1,9.8*,11,-6,0,0,0
COCc1[nH]nc2c1C(c1ccc(Br)cc1)N(Cc1ccccc1)C2=O (centres undefined),.,.,.,0,.,.
COc1ccc(CN(C2CCCC2)S(=O)(=O)c2cc(Br)ccc2Br)c(OC)c1,.,.,.,0,.,.
O=C(Nc1cc([N+](=O)[O-])ccc1N1CCOCC1)c1cccs1,-3,4,-2,0,0,.
CN(CC(=O)Nc1ccccc1N1CCOCC1)S(=O)(=O)c1ccc(Cl)cc1,8.0*,7,-2,0,0,5.5*
Cc1cccc(NC(=O)c2cc(S(=O)(=O)N3CCCCC3)ccc2Cl)n1,12*,.,.,0,0,-1
CC(C)(C)n1nc(C2CC2)c(Br)c1NC(=O)c1ccc(Cl)cc1,.,.,.,1,.,.
CC(C)C[C@H]1CN(CCCC[C@@H]2CNC(=O)C(=O)N2CCc2ccccc2)C(=O)C(=O)N1Cc1ccccc1,19*,.,.,1,-1,-4
CCCCS(=O)(=O)N1CCCc2nc(C)c(C)cc21,.,.,.,1,.,.
Nc1ccccc1SC(CC(=O)c1ccccc1)c1ccccc1 (centres undefined),7.9*,.,.,.,0,0
SMILES,MsrA act,proCasp7 act,procasp3 activ,MsrA inhibitor,TbMetRS inhib,MsrA activ conf
Cc1oc(CC(C)C)cc1C(=O)Nc1cccc2ccccc12,7.8*,1,1,0,-1,0
Cc1ccccc1/C=N/Nc1nc2ccccc2[nH]1,-9,-2,-9,2,2,.
C=CCN=C1NC(c2ccc(F)cc2)C(C(=O)OC)=C(C)N1C (centres undefined),.,.,.,1,.,.
COc1ccc(CC(=O)Nc2sc3c(c2C(N)=O)CCCC3)cc1,8.4*,-2,4,0,0,-2
Brc1ccc(-c2ccc(/C=N/Nc3nncc(-c4ccccc4)n3)o2)cc1,-10,-11,-2,-1,-1,.
CCN(CC)S(=O)(=O)c1ccc(N2CCCCC2)c(NC(=O)/C=C/c2ccc(OC)c(OC)c2)c1,15*,1,-3,2,0,3

# Screens deposited in PubChem by The Scripps Research Institute Molecular Screening Center.
